Results on nine compounds are retold here after ChEMBL document CHEMBL1137455, “Replacement of the lactone moiety on podophyllotoxin and steganacin analogues with a 1,5-disubstituted 1,2,3-triazole via ruthenium-catalyzed click chemistry” (Bioorg Med Chem, 2007).

Assay [1] concerns SH-SY5Y. Nature of the assay: Cytotoxicity against SH-SY5Y cells assessed as cell viability upto 100 uM after 48 hrs by MTT method. Format: functional, cell-based. The note with it: Homo sapiens. Put shortly: (§1)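 SH-SY5Y human neuroblastoma cells exposed to compounds for 48 h; viability read by MTT; dose–response curves; highest concentration tested 100 μM.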
In assay [2] the test system is SH-SY5Y. Nature of the assay: Cytotoxicity against SH-SY5Y cells assessed as cell viability after 48 hrs by MTT method. It is filed as functional, cell-based. As to conditions: Homo sapiens. Put shortly:
as §1

A further assay addresses Tubulin (Homo sapiens) (UniProt P68371+Q9H4B7+P0DPH7+P68366+Q13509+Q71U36+P04350+Q3ZCM7+P07437+P68363+Q9BQE3+Q6PEY2+Q13885+Q9BVA1+Q9BUF5). Nature of the assay: Induction of tubulin depolymerization after 16 hrs. It is filed as protein-complex assay. Put shortly:
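Cells treated 16 h with tubulin-disrupting agents; proteins harvested in presence of paclitaxel to fix polymerized and unpolymerized tubulin; soluble (non-polymerized) and pellet (polymerized) fractions run on SDS-PAGE and immunoblotted with monoclonal mouse anti-tubulin antibody.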

In assay [3] the test system is SH-SY5Y. Nature of the assay: Cytotoxicity against SH-SY5Y cells assessed as cell viability above 10 uM after 48 hrs by MTT method. It is filed as functional, cell-based. The note with it: Homo sapiens. The method in brief: as §1

Active and inactive are the calls of the source. The rule behind the calls is not given here.

As for `COc1cc(Cn2nncc2Cc2ccc3c(c2)OCO3)cc(OC)c1OC`, in the assay on SH-SY5Y [1], the Activity result was “Not toxic”. Consider `COc1cc2c(c(OC)c1OC)-c1cc3c(cc1Cc1cnnn1C2)OCO3`, for which the IC50 with SH-SY5Y [2] was 1100 nM.

Consider `COc1cc([C@@H]2c3cc4c(cc3[C@H](O)[C@H]3COC(=O)[C@H]23)OCO4)cc(OC)c1OC` [PODOFILOX], for which the result on Tubulin (Homo sapiens) was Active. The IC50 in the assay with SH-SY5Y [2] is 7 nM. Take `COc1ccc(/C=C\c2cc(OC)c(OC)c(OC)c2)cc1O`: the outcome on Tubulin (Homo sapiens) was Active. `COc1cc2c(c(OC)c1OC)-c1cc3c(cc1Cn1nncc1C2)OCO3`: in the assay with SH-SY5Y [3], the Activity entry was “Toxic”.

In the case of `COc1cc(Cc2cnnn2Cc2ccc3c(c2)OCO3)cc(OC)c1OC`, in the assay with SH-SY5Y [1], the Activity result is “Not toxic”.

As to `COc1cc(C2c3cc4c(cc3Cn3nncc32)OCO4)cc(OC)c1OC` (racemic), on Tubulin (Homo sapiens), the outcome was Active. In the assay with SH-SY5Y [2], the IC50 stood at 1500 nM. For the compound `COc1cc(C(O)c2cnnn2Cc2ccc3c(c2)OCO3)cc(OC)c1OC` (stereo unspecified), the Activity result in the assay with SH-SY5Y [1] is “Not toxic”. Regarding `CC(=O)O[C@H]1C(=O)[C@@]2(C)[C@H]([C@H](OC(=O)c3ccccc3)[C@]3(O)C[C@H](OC(=O)[C@H](O)[C@@H](NC(=O)c4ccccc4)c4ccccc4)C(C)=C1C3(C)C)[C@]1(OC(C)=O)CO[C@@H]1C[C@@H]2O`, on Tubulin (Homo sapiens), the outcome was inactive.
